Experimental data reported in ChEMBL document CHEMBL1134343, “Reduction in glucose levels in STZ diabetic rats by 4-(2,2-dimethyl-1-oxopropyl)benzoic acid: a prodrug approach for targeting the liver” (J Med Chem, 2001).

Legend:
[1] = Percent control of beta-hydroxybutyrate in normal 18 hr-fasted rat model dosed at 100 umol/Kg; format: functional
Method in brief: (§1)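 Male Sprague-Dawley rats fasted 18 h, single oral dose of 100 µmol/kg in 0.5% carboxymethylcellulose/0.2% Tween-80 in water, or vehicle alone, N = 5/group. Serum glucose and β-hydroxybutyrate measured in cardiac-puncture blood at 3 h postdose. Expressed as percent of vehicle control; Student's t-test.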

[2] = Percent control of glucose in normal 18 hr-fasted rat model dosed at 100 umol/Kg; format: functional; method in brief: as §1
[3] = tested on: Rattus norvegicus; assay: Percent efficacy (reduction in blood glucose) at 70 umol/kg in STZ diabetic rats after 11.25 days.; format: functional
Method in brief: (§2)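 Sprague-Dawley rats on a high-fat diet made diabetic with STZ 40 mg/kg i.v. (tail vein). Selected by blood glucose >200 mg/dL at day 5 and by an 18 h fast plus oral dextrose load (1.35 g/kg). Dosed orally once daily for 11 days, 70 µmol/kg in CMC/Tween-80 vehicle, N = 9/group. Food removed during the 0–6 h window. Tail-tip glucose at 6 h postdose on days 8 and 11, expressed as percent efficacy (100% = 60 mg/dL).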

[4] = tested on: Rattus norvegicus; assay: Percent efficacy (reduction in blood glucose) at 70 umol/kg in STZ diabetic rats after 8.25 days.; format: functional; method in brief: as §2
[5] = Area under the curve was evaluated by plasma concentration and time curve in normal rat after oral dosing of 300 uM/kg; format: ADME, organism-based
Method in brief: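 Normal Sprague-Dawley rats, single oral dose of 300 µmol/kg in 0.5% carboxymethylcellulose/0.2% Tween-80 in water, N = 5/group. Tail-tip blood taken at 2, 4, 7, 8, 24, 36 and 48 h postdose and centrifuged. Plasma AUC0-48h of active metabolite 3.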

[6] = species on record: Rattus norvegicus; assay: Effective dose against beta- Hydroxybutyrate in Normal 18 hr-fasted rat model; format: functional
[7] = tested on: Rattus norvegicus; assay: Percent change in testes weight in a 28-day safety study in normal Sprague-Dawley rats at 380,550, and 700 uM/kg/day.; format: functional, Testis
Method in brief: (§3)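 28-day safety study in normal Sprague-Dawley rats dosed daily at 380, 550 or 700 µmol/kg/day. Body weight given as percent of control. Organ weight calculated as [organ/body weight (treated)]/[organ/body weight (control)]. Significance reported at p < 0.05 and p < 0.01.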

[8] = tested on: Rattus norvegicus; assay: Percent change in heart weight in a 28-day safety study in normal Sprague-Dawley rats at 550 uM/kg/day.; format: functional; method in brief: as §3
[9] = tested on: Rattus norvegicus; assay: Percent change in liver weight in a 28-day safety study in normal Sprague-Dawley rats at 550 uM/kg/day.; format: functional; method in brief: as §3
[10] = tested on: Rattus norvegicus; assay: Percent change in testes weight in a 28-day safety study in normal Sprague-Dawley rats at 700 uM/kg/day.; format: functional, Testis; method in brief: as §3
[11] = tested on: Rattus norvegicus; assay: Percent change in body weight in a 28-day safety study in normal Sprague-Dawley rats at 700 uM/kg/day.; format: functional; method in brief: as §3
[12] = tested on: Rattus norvegicus; assay: Percent change in heart weight in a28-day safety study in normal Sprague-Dawley rats at 700 uM/kg/day.; format: functional; method in brief: as §3
[13] = tested on: Rattus norvegicus; assay: Percent change in liver weight in a 28-day safety study in normal Sprague-Dawley rats at 700 uM/kg/day.; format: functional; method in brief: as §3
[14] = tested on: Rattus norvegicus; assay: Percent change in body weight in a 28-day safety study in normal Sprague-Dawley rats at 380 uM/kg/day.; format: functional; method in brief: as §3
[15] = tested on: Rattus norvegicus; assay: Percent change in heart weight in a 28-day safety study in normal Sprague-Dawley rats at 380 uM/kg/day.; format: functional; method in brief: as §3
[16] = tested on: Rattus norvegicus; assay: Percent change in liver weight in a 28-day safety study in normal Sprague-Dawley rats at 380 uM/kg/day.; format: functional; method in brief: as §3
[17] = tested on: Rattus norvegicus; assay: Percent change in testes weight in a 28-day safety study in normal Sprague-Dawley rats at 380 uM/kg/day.; format: functional, Testis; method in brief: as §3
[18] = species on record: Rattus norvegicus; assay: Effective dose of the compound.; format: functional

Compound | Control [1] [%] | Control [2] [%] | Efficacy [3] [%] | Efficacy [4] [%] | AUC [5] [µg·h/mL] | other results
CCCCCCCC/C=C/CCCCCCCC(=O)OCC(COCc1ccc(C(=O)C(C)(C)C)cc1)OC(=O)CCCCCCC/C=C/CCCCCCCC (stereo not drawn) | <20.7 | 95.1 | 21.8 | 9.5 |  | 
CC(C)(C)C(=O)c1ccc(C(=O)OCC(COC(=O)c2ccc(C(=O)C(C)(C)C)cc2)(COC(=O)c2ccc(C(=O)C(C)(C)C)cc2)COC(=O)c2ccc(C(=O)C(C)(C)C)cc2)cc1 | 96.2 | 109.4 |  |  |  | 
CCCCCCCCCCCCCCCC(=O)OCC(COC(=O)c1ccc(C(=O)C(C)(C)C)cc1)OC(=O)CCCCCCCCCCCCCCC (stereo not drawn) | <20.5 | <63 | <90.2 | <75.7 | 1460 | 
CC(C)(C)C(=O)c1ccc(COCc2ccc(COCc3ccc(C(=O)C(C)(C)C)cc3)o2)cc1 | <17.3 | <79.7 | -3.9 | 6.2 |  | 
CCCCCCCCCCCCCCCC(=O)OCC(COCc1ccc(C(=O)C(C)(C)C)cc1)OC(=O)CCCCCCCCCCCCCCC (stereo not drawn) | <31.2 | 97.8 | -46.4 | 0.4 |  | 
CC(C)(C)C(=O)c1ccc(C(=O)OC(CO)CO)cc1 | <10.9 | <59.3 | <88.1 | <67.4 | 1480 | 
CC(C)(C)C(=O)c1ccc(COCC(O)CO)cc1 (stereo not drawn) | <33.5 | 77.6 | 4.3 | 5.7 |  | 
CCCCCCCCCCCCCCCC(=O)OCC(COC(=O)CCCCCCCCCCCCCCC)OC(=O)c1ccc(C(=O)C(C)(C)C)cc1 | <23.6 | <60.7 | <84.7 | 62.5 | 885 | 
CCCCCCCCOCC(COCCCCCCCC)OC(=O)c1ccc(C(=O)C(C)(C)C)cc1 | <20.1 | <82.9 |  |  |  | 
CC(C)(C)C(=O)c1ccc(CSCCSCc2ccc(C(=O)C(C)(C)C)cc2)cc1 | 82.6 | 79.7 |  |  |  | 
CC(C)(C)C(=O)c1ccc(CSCc2ccccc2)cc1 | 59.5 | 68.9 |  |  |  | 
CCCCCCCCCCCCCCCC(=O)OCC(COC(=O)CCCCCCCCCCCCCCC)OC(=O)CCc1ccc(C(=O)C(C)(C)C)cc1 | <24.6 | <71.6 | <97.5 | <84 | 930 | 
CC(C)(C)C(=O)c1ccc(C(=O)OCCC(COC(=O)c2ccc(C(=O)C(C)(C)C)cc2)COC(=O)c2ccc(C(=O)C(C)(C)C)cc2)cc1 | <28.8 | 98.6 |  |  |  | ED50 [6]: 96.2 mg/kg/day; Change [7]: 100%; Change [8]: 100%; Change [9]: 101%
CC(C)(C)C(O)c1ccc(C(=O)OCC(COC(=O)c2ccc(C(O)C(C)(C)C)cc2)OC(=O)c2ccc(C(O)C(C)(C)C)cc2)cc1 (stereo not drawn) | <32.5 | <57 | <61 | 49.8 | 1160 | 
COCC(COC)OC(=O)c1ccc(C(=O)C(C)(C)C)cc1 | <15.5 | <69.4 | 54.9 | <75.8 | 1130 | 
CC(C)(C)C(=O)c1ccc(COC/C=C/COCc2ccc(C(=O)C(C)(C)C)cc2)cc1 | <15 | 88.1 | -5.3 | 1.4 |  | 
CC(C)(C)C(=O)c1ccc(C(=O)OCC(O)COC(=O)c2ccc(C(=O)C(C)(C)C)cc2)cc1 | <11.9 | <58.4 | <111.1 | <99.5 | 1780 | 
CC(C)(C)C(=O)c1ccc(C(=O)OCC(O)CO)cc1 (stereo not drawn) | <13.6 | <56.1 | <55.1 | 41.6 | 1450 | 
CC(C)(C)C(=O)c1ccc(COCCN2CCOCC2)cc1 | <23.8 | 98.2 | -5.9 | <-13.1 |  | 
CCCCCCCCCCCCCCCC(=O)OCC(COC(=O)CCCCCCCCCCCCCCC)OCc1ccc(C(=O)C(C)(C)C)cc1 | <57.2 | 111.6 | 35.5 | 24.8 | 92 | ED50 [6]: 127 mg/kg/day
CC(C)(C)C(=O)c1ccc(COCC(COCc2ccc(C(=O)C(C)(C)C)cc2)OCc2ccc(C(=O)C(C)(C)C)cc2)cc1 | <19.6 | 74.1 | 3.8 | 25.9 |  | 
CC(C)(C)C(=O)c1ccc(COCc2cccc(COCc3ccc(C(=O)C(C)(C)C)cc3)n2)cc1 | <32.5 | 98.2 | -6.8 | 18.2 |  | 
Cc1ccc(C2(C(C)(C)C)OCCO2)cc1 | <12 | <58 | <64 | <52 | 1510 | Change [10]: <46%; Change [11]: <76%; Change [12]: 92%; Change [13]: 215%
CC(C)(C)C(=O)c1ccc(COCC2(COCc3ccc(C(=O)C(C)(C)C)cc3)CCCO2)cc1 | <12.7 | <78.1 | 40.1 | 45.6 |  | 
CC(C)(C)C(=O)c1ccc(C(=O)OCC(COC(=O)c2ccc(C(=O)C(C)(C)C)cc2)OC(=O)c2ccc(C(=O)C(C)(C)C)cc2)cc1 | <22.9 | 82.2 | <103.6 | <103.7 | 128 | ED50 [6]: 88 mg/kg/day; Change [14]: 95%; Change [15]: 101%; Change [16]: <113%; Change [17]: 102%
CC(C)(C)C(=O)c1ccc(C(=O)OCC(CO)(CO)COC(=O)c2ccc(C(=O)C(C)(C)C)cc2)cc1 | <14.3 | <68.9 |  |  |  | ED50 [18]: 3.4 mg/kg/day
CCCCCCCCCCCCCCCC(=O)OC(CO)COC(=O)c1ccc(C(=O)C(C)(C)C)cc1 (stereo not drawn) | <22.7 | <60.7 | <64.5 | <69.8 | 645 | 
